This is a sample that favours compounds with a hit; in the whole collection about 4.7% have one here.
MC4R antagonist: antagonists of human melanocortin 4 receptor (MC4R); inhibition, % at 6.5 µM; MC4R-expressing cells, MTII-stimulated cAMP, LANCE TR-FRET; P32245; 360,000 tested, 0.48% active;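 active means inhibition above its plate's cutoff, the mean of tested wells on that plate plus 3 SD, cut at about 29% in these data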;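 further: 0% = Melanotan II alone and 100% = Melanotan II plus saturating MCL0020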
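material = U2OS cells stably expressing human melanocortin 4 receptor (MC4R) | also added = Melanotan II challenge | dosing = single nominal compound dose of 6.5 µM | detection = TR-FRET with Eu-cAMP and labeled anti-cAMP, 671 nm | replication = singlicate | timing = compound 30 min, challenge 1 h, detection 1 h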
HTR2A ag: mouse HTR2A agonism via beta-arrestin recruitment. P35363. CHO-K1 mHTR2A beta-arrestin complementation, luminescence; percent of 30 µM serotonin response. activation, % at 7.6 µM. 360,000 tested, 0.66% active. AID 624169;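 active means activation above a run cutoff, the mean activation of all tested compounds plus 3 SD, cut at about 14% in these data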;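 further: 0% = plate median of compound wells and 100% = 30 µM serotonin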
Target sequence (P35363 whole entry, looked up): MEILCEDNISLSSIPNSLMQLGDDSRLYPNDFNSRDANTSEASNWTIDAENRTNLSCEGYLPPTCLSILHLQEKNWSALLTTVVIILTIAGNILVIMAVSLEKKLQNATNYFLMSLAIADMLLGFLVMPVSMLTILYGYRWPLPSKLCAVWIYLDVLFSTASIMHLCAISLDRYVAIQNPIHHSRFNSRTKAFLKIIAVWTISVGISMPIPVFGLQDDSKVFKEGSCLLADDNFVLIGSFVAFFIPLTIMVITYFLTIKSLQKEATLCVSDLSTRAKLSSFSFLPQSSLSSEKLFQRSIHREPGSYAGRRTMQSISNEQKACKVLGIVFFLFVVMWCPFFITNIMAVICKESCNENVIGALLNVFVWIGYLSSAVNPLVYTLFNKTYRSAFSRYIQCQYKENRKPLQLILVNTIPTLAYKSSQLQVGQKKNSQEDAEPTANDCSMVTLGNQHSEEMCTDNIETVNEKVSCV
MC4R ag barr: activates human MC4R beta-arrestin recruitment; 360,000 tested, 0.98% active; activation, % at 8.9 µM; U2OS MC4R beta-arrestin complementation, luminescence; percent of melanotan II response, DMSO zero; AID 540308;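 active means activation above a per-plate cutoff, the mean activation of sample wells on that plate plus 3 SD, cut at about 8% in these data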
GAA850 FXN act: activators of GAA850 frataxin (FXN) promoter | HEK293 lucGAA850 FXN promoter luciferase reporter, 24 h; percent of 10 µM SAHA response | activation, % at 6 µM | 360,000 tested, 0.56% active | AID 540364;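 active means activation above the average of all compounds screened plus 3 SD, cutoff fixed separately per campaign, cut at about 7.5% in these data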;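 further: 0% = DMSO wells and 100% = 10 µM SAHA wells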
AHR activator: activators of human aryl hydrocarbon receptor | 320,000 tested, 2.5% active | P35869 | AHR-responsive luciferase reporter cells, luminescence | activation, % at 5 µM; in the data active means activation above about 47%;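 further: 0% = vehicle wells and 100% = reference agonist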
Starred values were filed as active, the others as inactive.

Screening O=C(/C=C/c1ccco1)Nc1cccc(S(=O)(=O)N2CCOCC2)c1 returned MC4R antagonist -3.0, HTR2A ag 3.1, MC4R ag barr -1.5, GAA850 FXN act 1.4 and AHR activator 50.4*.
Screening O=C1CCCc2oc3c(cc(NS(=O)(=O)c4ccc5c6c(cccc46)C(=O)N5)c4ccccc43)c21 returned MC4R antagonist -76.3, HTR2A ag -10.4, MC4R ag barr -3.0, GAA850 FXN act 4.7 and AHR activator 54.2*.
Screening COc1ccc(C(C)=O)cc1CN1C(=O)C(C)ON=C1c1ccccn1 (centres undefined) returned MC4R antagonist 23.5, HTR2A ag 0.1, MC4R ag barr 2.9 and GAA850 FXN act 0.1.
COc1cc(C=Cc2nnc3c4ccccc4cnn23)cc(OC)c1OC was read as MC4R antagonist 3.6, HTR2A ag -3.3, MC4R ag barr -2.2 and GAA850 FXN act 1.1.
Screening COC(=O)CSc1nccc(C)n1 returned MC4R antagonist 13.3, HTR2A ag 0.2, MC4R ag barr -1.1, GAA850 FXN act -0.2 and AHR activator -0.3.
O=C1C=C(c2ccc(Oc3ccccc3)cc2)C[C@@H](c2ccc3c(c2)OCO3)C1 was read as MC4R antagonist -2.5, HTR2A ag -13.7, MC4R ag barr -0.5, GAA850 FXN act 1.6 and AHR activator 14.4.
`Cc1ccc(N2C(=O)C3C4C=CC(CC4)C3C2=O)c([N+](=O)[O-])c1` (centres undefined) gave MC4R antagonist 14.2, HTR2A ag 2.8, MC4R ag barr -0.2, GAA850 FXN act -0.2 and AHR activator 5.4.
For COc1ccccc1NC(=O)CN1CCC(n2nnc3cc(F)ccc32)CC1 the results were MC4R antagonist -0.3, HTR2A ag -6.3, MC4R ag barr -0.7, GAA850 FXN act -0.4 and AHR activator 3.4.
Screening O=C(NCCCn1ccnc1)c1csc2ccccc12 returned MC4R antagonist 13.7, HTR2A ag -1.1, MC4R ag barr -0.9, GAA850 FXN act 0.0 and AHR activator 51.6*.
For COC(=O)C1Cc2c([nH]c3ccccc23)C2CCC(=O)N12 (centres undefined) the results were MC4R antagonist -3.6, HTR2A ag -0.4, MC4R ag barr -0.4 and GAA850 FXN act -0.1.
O=c1ccn(C2CCCO2)c(=O)[nH]1 (centres undefined) was read as MC4R antagonist -2.9, HTR2A ag -0.9, MC4R ag barr -1.8 and GAA850 FXN act 0.6.
`CCc1nnc(NS(=O)(=O)c2ccc(NC(=O)c3cccc(OC)c3)cc2)s1` gave MC4R antagonist 8.8, HTR2A ag -1.7, MC4R ag barr 0.3, GAA850 FXN act 1.1 and AHR activator 1.3.
COc1ccc2oc3cc(NCCN(C)C)ccc3c(=O)c2c1 was read as HTR2A ag -1.3.
For CN(C)S(=O)(=O)Oc1ccsc1C(=O)Nc1cccc(Cl)c1Cl the results were MC4R antagonist 10.7, HTR2A ag -7.6, MC4R ag barr -1.8, GAA850 FXN act 0.4 and AHR activator 60.1*.
Screening O=C(OCC(=O)N1CCN(C(=O)c2ccco2)CC1)c1ccccc1NCCO returned MC4R antagonist 10.7, HTR2A ag -0.6, MC4R ag barr 0.1, GAA850 FXN act 1.0 and AHR activator 4.0.
`CCc1nc2ccc(C(=O)N(C)Cc3ccccc3)cn2c1N(CC)CCN(C)C` gave MC4R antagonist 3.7, HTR2A ag -13.8, MC4R ag barr 1.6 and GAA850 FXN act 0.3.
For CCC(C)c1ccc(NC(=S)N2CCN(C(=O)C3CCCO3)CC2)cc1 (centres undefined) the results were MC4R antagonist 4.1, HTR2A ag -7.0, MC4R ag barr -2.3, GAA850 FXN act 0.7 and AHR activator -0.3.
Screening CCCCNc1nnc(SCC(=O)c2c[nH]c3ccccc23)s1 returned MC4R antagonist 14.3, HTR2A ag -2.4, MC4R ag barr -4.1, GAA850 FXN act -0.1 and AHR activator 57.4*.
O=C1CS/C(=N/N=C/c2c[nH]c3ccccc23)N1 was read as MC4R antagonist -7.7, HTR2A ag -2.0, MC4R ag barr 0.6, GAA850 FXN act 3.3 and AHR activator 77.5*.
`COc1ccc(N(C(=O)CCl)C(C(=O)NC2CCCCC2)c2cccnc2)cc1` (centres undefined) gave MC4R antagonist -4.2, HTR2A ag 4.1, MC4R ag barr 8.7*, GAA850 FXN act -11.3 and AHR activator 2.2.
`O=C1C(Cl)=C(NCCc2ccccc2)C(=O)N1CCc1ccccc1` gave MC4R antagonist 2.2, HTR2A ag -5.8, MC4R ag barr 0.8, GAA850 FXN act 1.4 and AHR activator 35.4.
Screening COc1cccc2cc(-c3nnc(SCC(=O)Nc4nc(C)cs4)n3C)oc12 returned MC4R antagonist 2.8, HTR2A ag 24.7*, MC4R ag barr -0.2, GAA850 FXN act 0.6 and AHR activator 3.3.
For Cc1noc(C)c1-c1ccc(C(=O)Nc2cccc(C(F)(F)F)c2)c2occc12 the results were MC4R antagonist 8.8, HTR2A ag -5.0, MC4R ag barr 0.4 and GAA850 FXN act -0.5.
For O=C(CN1CCN(c2ccc(O)cc2)CC1)Nc1ccccc1C(=O)NCCc1ccccc1 the results were MC4R antagonist 2.6, HTR2A ag -5.2, MC4R ag barr -0.9, GAA850 FXN act -3.2 and AHR activator 74.4*.
For CCc1nc(NCCC(C)C)c2nnn(Cc3ccccc3)c2n1 the results were MC4R antagonist 5.2, HTR2A ag 2.7, MC4R ag barr 8.9*, GAA850 FXN act 2.8 and AHR activator 3.6.
Screening COc1ccc(N2CCN(CC(=O)c3ccccc3)CC2)cc1 returned MC4R antagonist 16.0, HTR2A ag -0.3, MC4R ag barr -1.8, GAA850 FXN act -0.9 and AHR activator 2.0.
Screening CCCNC(=O)C1(C)CCN(Cc2ccc(OC)c3ccccc23)C1 (centres undefined) returned MC4R antagonist 4.2, HTR2A ag -5.3, MC4R ag barr -0.4 and GAA850 FXN act -2.4.
`COc1ccc(Cl)cc1NC(=O)Nc1cnccn1` gave MC4R antagonist -8.5, HTR2A ag -5.7, MC4R ag barr -1.2, GAA850 FXN act 2.0 and AHR activator 52.9*.
For O=C(COC(=O)Cc1n[nH]c(=O)c2ccccc12)Nc1ccc(Cl)cn1 the results were MC4R antagonist 14.5, HTR2A ag 1.2, MC4R ag barr -1.6, GAA850 FXN act 2.2 and AHR activator 17.2.
Screening Cc1ccc(-n2ncc(Br)c(Br)c2=O)cc1 returned MC4R antagonist 45.3*, HTR2A ag -2.0, MC4R ag barr 0.7 and GAA850 FXN act 6.9.
CN(Cc1nc(-c2ccc(Cl)cc2)no1)C(=O)c1ccc2c(c1)OCO2 was read as MC4R antagonist 7.8, HTR2A ag -2.7, MC4R ag barr -1.6, GAA850 FXN act 0.6 and AHR activator -0.2.

Screens deposited in PubChem by The Scripps Research Institute Molecular Screening Center.
